Reference: ChEMBL document CHEMBL1127081, “Synthesis of 2,4-disubstituted thiazoles and selenazoles as potential antifilarial and antitumor agents. 2. 2-Arylamido and 2-alkylamido derivatives of 2-amino-4-(isothiocyanatomethyl)thiazole and 2-amino-4-(isothiocyanatomethyl)selenazole” (J Med Chem, 1993)
pIC50: −log10 of the molar value. Activity calls are given as the source filed them. The rule behind the calls is not given here.

Experiments:
L1210 [1] = assay: Screen growth rate of L1210 leukemic cells in the presence of compound at 100 uM expressed as percent of control; type: functional, Mus musculus
Procedure, shortened: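 L1210 cells grown in static suspension at 38 °C in Fischer's medium with continuous 100 μM compound for 3 days. Growth rate = ratio of control to treated population doubling time, expressed as % of control; if growth slowed, the final rate over the 3-day period was used.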

L1210 [2] = assay: Compound was tested in vitro for antiproliferative activity against L1210 leukemic cells; type: functional, cell-based; conditions: Mus musculus
Procedure, shortened: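 Mouse L1210 leukemia cells grown in static suspension culture at 38 °C in Fischer's medium. Cells were exposed continuously to a range of concentrations for 3 days. Growth rate = control doubling time / treated doubling time, as % of control; the final rate was used if growth slowed. IC50 = concentration reducing growth rate to 50% of control.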

Acanthocheilonema viteae = assay: Antifilarial activity against adult worm of A. viteae in jirds at 100 mg/kg x 5 days administered subcutaneously; No activity; type: functional, organism-based; parameters: dose 100 mg/kg
Brugia pahangi = assay: Compound tested for anti-filarial activity against adult worm of Brugia pahangi in jirds at 100 mg/kg x 5 days administered subcutaneously; No activity; type: functional, organism-based; parameters: dose 100 mg/kg
[3] = molecular target: GMP synthase [glutamine-hydrolyzing] (Mus musculus, UniProt Q3THK7); assay: In vitro inhibitory activity against partially purified GMP synthetase in L1210 cells
Chain of GMP synthase [glutamine-hydrolyzing] (Q3THK7 whole entry): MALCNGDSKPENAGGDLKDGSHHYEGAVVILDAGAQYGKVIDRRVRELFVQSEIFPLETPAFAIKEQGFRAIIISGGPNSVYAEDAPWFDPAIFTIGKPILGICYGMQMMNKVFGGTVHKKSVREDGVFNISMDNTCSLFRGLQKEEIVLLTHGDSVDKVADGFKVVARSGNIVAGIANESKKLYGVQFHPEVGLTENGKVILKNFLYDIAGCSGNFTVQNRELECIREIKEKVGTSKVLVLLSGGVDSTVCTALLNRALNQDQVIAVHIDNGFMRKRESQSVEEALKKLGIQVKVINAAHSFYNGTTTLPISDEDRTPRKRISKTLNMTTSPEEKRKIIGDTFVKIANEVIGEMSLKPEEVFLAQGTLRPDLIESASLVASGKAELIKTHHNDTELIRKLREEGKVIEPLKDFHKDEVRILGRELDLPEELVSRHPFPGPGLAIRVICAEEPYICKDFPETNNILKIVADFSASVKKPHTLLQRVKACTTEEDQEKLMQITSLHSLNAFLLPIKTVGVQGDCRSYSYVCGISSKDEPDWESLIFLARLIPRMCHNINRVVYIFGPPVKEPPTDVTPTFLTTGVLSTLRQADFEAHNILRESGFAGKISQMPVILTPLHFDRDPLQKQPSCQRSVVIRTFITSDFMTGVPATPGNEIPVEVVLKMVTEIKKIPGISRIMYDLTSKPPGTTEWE

L1210 [4] = assay: Compound was tested in vitro for antiproliferative activity against L1210 leukemic cells; No significant inhibition; type: functional, cell-based, Mus musculus

Structure (SMILES) | pIC50 (L1210 [2]) | pIC50 [3] | GR (L1210 [1]) | Activity (Acanthocheilonema viteae) | Activity (Brugia pahangi) | IC50 (L1210 [4])
CCC(=O)Nc1nc(CN=C=S)c[se]1 | 5.46 |  | 0% | inactive | inactive | 
CC(=O)Nc1nc(CCl)cs1 | < 4.00 |  | 75% | inactive | inactive | 
CC(C)C(=O)Nc1nc(CN=C=S)c[se]1 | 4.55 |  | 0% | inactive | inactive | 
O=C(Nc1nc(CCl)cs1)c1ccccc1 |  |  | 100% | inactive | inactive | Not Active
CC(C)(C)C(=O)Nc1nc(CN=C=S)cs1 | 5.37 |  | 28% | inactive | inactive | 
Nc1nc(CN=C=S)cs1 | 4.59 |  | 0% | inactive | inactive | 
O=C(Nc1nc(CN=C=S)cs1)C(F)(F)F |  |  | 20% | inactive | inactive | 
COC(=O)Nc1nc(CN=C=S)cs1 |  |  |  | inactive | inactive | 
CC(=O)Nc1nc(CN=C=S)c[se]1 | 4.52 |  | 14% | inactive | inactive | 
Nc1nc(CN=C=S)c[se]1 | 4.68 |  | 0% | inactive | inactive | 
O=C(Nc1nc(CN=C=S)c[se]1)c1ccccc1 | 6.05 |  | 13% | inactive | inactive | 
CC(C)(C)C(=O)Nc1nc(CN=C=S)c[se]1 | 4.74 |  | 0% | inactive | inactive | 
CC(=O)Nc1nc(CCl)c[se]1 | < 4.00 |  | 65% | inactive | inactive | 
O=C(Nc1nc(CCl)c[se]1)c1ccccc1 |  |  | 101% | inactive | inactive | Not Active
CC(C)C(=O)Nc1nc(CN=C=S)cs1 | 5.09 |  | 0% | inactive | inactive | 

Continued, in another order:

pIC50 (L1210 [2]) | pIC50 [3] | Structure (SMILES) | GR (L1210 [1]) | Activity (Acanthocheilonema viteae) | Activity (Brugia pahangi) | IC50 (L1210 [4])
5.28 |  | CC(=O)Nc1nc(CN=C=S)cs1 | 1% | inactive | inactive | 
6.32 |  | Cc1ccc(C(=O)Nc2nc(CN=C=S)cs2)cc1 | 25% | inactive | inactive | 
6.09 |  | O=C(Nc1nc(CN=C=S)cs1)c1ccc(Cl)c(Cl)c1 | 0% | inactive | inactive | 
5.17 |  | CCC(=O)Nc1nc(CN=C=S)cs1 | 0% | inactive | inactive | 
6.66 |  | O=C(Nc1nc(CN=C=S)cs1)c1ccc(Cl)cc1 | 0% | inactive | inactive | 
6.70 | 6.46 | O=C(Nc1nc(CN=C=S)cs1)c1ccccc1 | 0% | inactive | inactive | 
6.30 |  | O=C(Nc1nc(CN=C=S)cs1)c1ccc(C(F)(F)F)cc1 | 0% | inactive | inactive | 
< 4.00 |  | CC(C)(C)c1ccc(C(=O)Nc2nc(CN=C=S)cs2)cc1 | 72% | inactive | inactive | 
5.96 |  | O=C(Nc1nc(CN=C=S)cs1)c1ccc(F)cc1 | 0% | inactive | inactive | 
6.36 |  | COc1ccc(C(=O)Nc2nc(CN=C=S)cs2)cc1 | 0% | inactive | inactive | 
